ChEMBL document CHEMBL1130400, “Discovery of a novel, selective, and orally bioavailable class of thrombin inhibitors incorporating aminopyridyl moieties at the P1 position” (J Med Chem, 1997)

Experiments:
Coagulation factor X [1] = biological target: T1, Coagulation factor X (Homo sapiens, UniProt P00742); test: (§1) In vitro inhibitory activity against Coagulation factor X
Outline: (§2)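 Ki from the dependence of initial rate on inhibitor concentration. Proteinase (human FXa, or bovine trypsin) equilibrated with inhibitor, then chromogenic substrate added. p-Nitroaniline release followed as the absorbance increase at 405 nm.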

Prothrombin = Prothrombin (Homo sapiens, UniProt P00734); test: In vitro inhibitory activity against human thrombin(IIa)
Serine protease 1 [2] = biological target: T2, Serine protease 1 (Bos taurus, UniProt P00760); test: In vitro inhibitory activity against bovine trypsin; outline: as §2
T2 sequence (P00760 whole entry): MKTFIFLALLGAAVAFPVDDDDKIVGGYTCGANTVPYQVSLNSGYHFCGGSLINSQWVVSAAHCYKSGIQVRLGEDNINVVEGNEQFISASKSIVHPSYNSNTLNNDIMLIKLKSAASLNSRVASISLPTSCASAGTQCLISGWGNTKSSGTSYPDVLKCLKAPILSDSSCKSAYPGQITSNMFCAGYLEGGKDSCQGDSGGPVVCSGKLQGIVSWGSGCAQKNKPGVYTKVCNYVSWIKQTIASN

[3] = Maximum plasma concentration after p.o. (10 mpk) administration in rats.; format: ADME, organism-based; set-up: route oral; details: rat, po, 10 mg/kg
Outline: (§3)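 Rats were anesthetized and fitted with catheters in the left jugular vein (dosing) and left carotid artery (sampling). Next day, conscious rats were dosed iv at 2 mpk or orally by gastric lavage at 10 mpk. Blood was drawn before dosing and at increasing times after. Plasma inhibitor levels gave concentration–time curves. F was derived by comparing dose-normalized AUCs from oral and iv dosing.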

[4] = Partition coefficient (logP); format: physicochemical; details: octanol/water
[5] = Maximum time of retention in plasma, after peroral (10 mpk) administration in rats.; format: ADME, organism-based; details: rat, po, 10 mg/kg; outline: as §3
[6] = Oral bioavailability in rat; format: ADME, organism-based; details: in vivo; outline: as §3
[7] = Half life in rats; format: ADME, organism-based; details: rat, in vivo; outline: as §3
[8] = pKa was determined; format: physicochemical
[9] = Clearance values in rats after iv administration.; format: ADME, organism-based; details: rat, in vivo; outline: as §3
Coagulation factor X [10] = biological target: T1, Coagulation factor X; test: as §1; remark: listed apart in the source
Outline: (§4)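 Ki values for bovine trypsin and human factor Xa came from the inhibitor-concentration dependence of the initial rate of p-nitroaniline release. Enzyme and inhibitor were equilibrated first, then chromogenic substrate was added, and the rate of absorbance increase at 405 nm was followed.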

Serine protease 1 [11] = biological target: T2, Serine protease 1; test: In vitro iinhibitory activity against bovine trypsin; outline: as §4

T1 sequence (P00742 41-179 limits assumed): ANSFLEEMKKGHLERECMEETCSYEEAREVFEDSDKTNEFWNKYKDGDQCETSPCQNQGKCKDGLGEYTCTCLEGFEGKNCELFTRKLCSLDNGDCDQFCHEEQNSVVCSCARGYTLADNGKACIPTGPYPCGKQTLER
T1 sequence (P00742 235-488 limits assumed): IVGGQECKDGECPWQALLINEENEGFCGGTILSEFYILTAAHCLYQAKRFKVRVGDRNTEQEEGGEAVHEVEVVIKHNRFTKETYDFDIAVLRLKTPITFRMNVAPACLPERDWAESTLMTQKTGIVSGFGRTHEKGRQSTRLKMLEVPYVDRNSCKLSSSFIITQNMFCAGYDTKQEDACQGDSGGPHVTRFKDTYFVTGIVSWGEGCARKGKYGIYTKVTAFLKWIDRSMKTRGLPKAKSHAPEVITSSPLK

| Ki (Coagulation factor X [1]) | Ki (Prothrombin) | Ki (Serine protease 1 [2]) | Compound | other results |
| --- | --- | --- | --- | --- |
| > 100 µM | 0.9 µM | > 100 µM | CC(C)(C)OC(=O)N[C@@H](C(=O)N1CCC[C@H]1C(=O)NCc1csc(N)n1)C(c1ccccc1)c1ccccc1 | – |
| 7.6 µM | 0.003 µM | 0.43 µM | Nc1ccc(CNC(=O)[C@@H]2CCCN2C(=O)[C@@H](Cc2ccc(Cl)c(Cl)c2)NS(=O)(=O)Cc2ccccc2)cn1 | – |
| 4.4 µM | 0.003 µM | 0.657 µM | CC(C)(C)OC(=O)N[C@@H](C(=O)N1CCC[C@H]1C(=O)NCc1ccc(N)nc1)C(C1CCCCC1)C1CCCCC1 | Cmax [3]: 1430 nM; logP [4]: > 3.35; Tmax [5]: 120 min; bioavailability [6]: 60%; half-life [7]: 35 min; pKa [8]: 6.5; clearance [9]: 27 mL/min/kg |
| > 100 µM | 0.35 µM | 277 µM | Nc1nc(CNC(=O)[C@@H]2CCCN2C(=O)[C@H](N)C(c2ccccc2)c2ccccc2)cs1 | – |
| > 200 µM | 0.0076 µM | 1.3 µM | CC(C)(C)OC(=O)N[C@@H](C(=O)N1CCC[C@H]1C(=O)NCc1ccc(N)nc1)C(c1ccccc1)c1ccccc1 | – |
| 240 µM | 0.01 µM | 8.3 µM | Cc1cc(N)nc(C)c1CNC(=O)[C@@H]1CCCN1C(=O)[C@H](N)C(c1ccccc1)c1ccccc1 | – |
| 10 µM | – | 12 µM | Nc1ccc(CNC(=O)[C@@H]2CCCN2C(=O)[C@@H](Cc2ccc(Cl)c(Cl)c2)NS(=O)(=O)Cc2ccccc2)cc1 | Cmax [3]: 660 nM; logP [4]: > 3.68; Tmax [5]: 53 min; bioavailability [6]: 35%; half-life [7]: 20 min; pKa [8]: 4.8; clearance [9]: 71 mL/min/kg |
| 16 µM | 0.0022 µM | 1.5 µM | Cc1cc(N)nc(C)c1CNC(=O)[C@@H]1CCCN1C(=O)[C@H](NC(=O)OC(C)(C)C)C(C1CCCCC1)C1CCCCC1 | – |
| 14 µM | 0.11 µM | 384 µM | O=C(NCc1ccccc1)[C@@H]1CCCN1C(=O)[C@@H](Cc1ccc(Cl)c(Cl)c1)NS(=O)(=O)Cc1ccccc1 | – |
| 160 µM | – | 3 µM | Cc1cc(N)nc(C)c1CNC(=O)[C@@H]1CCCN1C(=O)[C@H](N)C(C1CCCCC1)C1CCCCC1 | – |
| 230 µM | 0.38 µM | 284 µM | O=C(NCc1cccnc1)[C@@H]1CCCN1C(=O)[C@@H](Cc1ccc(Cl)c(Cl)c1)NS(=O)(=O)Cc1ccccc1 | – |
| > 1000 µM | – | 11 µM | CN[C@H](Cc1ccccc1)C(=O)N1CCC[C@H]1C(=O)NC[C@H]1CC[C@H](N)CC1 | logP [4]: -1.68; bioavailability [6]: 1%; pKa [8]: 10.2 |
| 420 µM | 3.7 µM | 233 µM | CC(C)(C)OC(=O)N[C@H](Cc1ccccc1)C(=O)N1CCC[C@H]1C(=O)NCc1ccc(N)cc1 | – |
| – | 0.13 µM | 56 µM | Nc1cc(CNC(=O)[C@@H]2CCCN2C(=O)[C@@H](Cc2ccc(Cl)c(Cl)c2)NS(=O)(=O)Cc2ccccc2)cs1 | Ki (Coagulation factor X [10]): > 100 µM |
| > 100 µM | 0.07 µM | 144 µM | Nc1nc(CNC(=O)[C@@H]2CCCN2C(=O)[C@H](N)C(C2CCCCC2)C2CCCCC2)cs1 | – |
| > 200 µM | 0.51 µM | 31 µM | O=C(NCc1ccncc1)[C@@H]1CCCN1C(=O)[C@@H](Cc1ccc(Cl)c(Cl)c1)NS(=O)(=O)Cc1ccccc1 | – |
| 160 µM | 0.0036 µM | 2.5 µM | Cc1cc(N)nc(C)c1CNC(=O)[C@@H]1CCCN1C(=O)[C@H](NC(=O)OC(C)(C)C)C(c1ccccc1)c1ccccc1 | Cmax [3]: 610 nM; logP [4]: 1.65; Tmax [5]: 53 min; bioavailability [6]: 40%; half-life [7]: 50 min; clearance [9]: 76 mL/min/kg |
| 52 µM | 0.011 µM | 8.9 µM | Cc1cc(N)nc(C)c1CNC(=O)[C@@H]1CCCN1C(=O)[C@@H](Cc1ccc(Cl)c(Cl)c1)NS(=O)(=O)Cc1ccccc1 | – |
| > 100 µM | 0.35 µM | – | CC(C)(C)OC(=O)N[C@@H](C(=O)N1CCC[C@H]1C(=O)NCc1csc(N)n1)C(C1CCCCC1)C1CCCCC1 | Ki (Serine protease 1 [11]): 52 µM |
| 27 µM | 0.56 µM | 45 µM | CC(C)(C)OC(=O)N[C@@H](C(=O)N1CCC[C@H]1C(=O)NCc1csc(N)c1)C(C1CCCCC1)C1CCCCC1 | – |
| 8.3 µM | 0.00082 µM | 1.2 µM | Nc1ccc(CNC(=O)[C@@H]2CCCN2C(=O)[C@H](N)C(C2CCCCC2)C2CCCCC2)cn1 | Cmax [3]: 530 nM; logP [4]: 2.21; Tmax [5]: 26 min; bioavailability [6]: 76%; half-life [7]: 102 min; pKa [8]: 6.2; clearance [9]: > 200 mL/min/kg |
| > 100 µM | 0.36 µM | 767 µM | Nc1nc(CNC(=O)[C@@H]2CCCN2C(=O)[C@@H](Cc2ccc(Cl)c(Cl)c2)NS(=O)(=O)Cc2ccccc2)cs1 | – |
| 94 µM | 0.012 µM | 5.4 µM | Nc1ccc(CNC(=O)[C@@H]2CCCN2C(=O)[C@H](N)C(c2ccccc2)c2ccccc2)cn1 | – |
